{"source": "paper PMC10395482", "about": "(Heliyon, 2023)", "key": {"[1]": {"system": "chick embryo chorioallantoic membrane", "experiment": "Chick chorioallantoic membrane", "format": "in vivo", "settings": "VEGF 0.5 μg, 48 h; n = 5", "procedure,_shortened": "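Fertilized eggs were held at 37 °C and 60% humidity for 5 days and turned 180° every 24 h. On day 6 the shell was opened along the air chamber and sterile rubber rings were placed at the aorta. Test compound in saline (0, 10, 50, 250 μM; 50 μL) was added inside the ring, and eggs were sealed for 48 h. Vascular density was calculated as vessel area/view area from stereomicroscope images.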"}, "MHCC97L xenograft": {"system": "MHCC97L xenograft", "experiment": "MHCC97L subcutaneous xenograft", "format": "in vivo, BALB/c nude mice", "settings": "14 days", "procedure,_shortened": "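Five-week-old male BALB/c nude mice received MHCC97L cells subcutaneously in the axilla (1 × 10^7 cells in 0.1 mL saline). At 50 mm3 they were randomized to groups and given the test compound in saline by tail vein (10, 20, 30 mg/kg; 0.1 mL/20 g). Tumor volume, calculated as (short diameter)2 × long diameter/2, and body weight were recorded every 2 days. Mice were sacrificed after 14 days; one-way ANOVA with Dunnett's test was used.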"}}, "data": [{"compound": "VEGF", "values": [{"measurement": "angiogenesis in CAM, VEGF alone", "setting": "[1]", "value": "significantly increased neoangiogenesis"}]}, {"compound": "Clc1ccc(Nc2nnc(Cc3ccncc3)c3ccccc23)cc1", "note": "[PTK787]", "values": [{"measurement": "Tumor Inhibition Rate", "setting": "MHCC97L xenograft; PTK787 50 mg/kg, n = 5", "value": 88.78, "unit": "%"}, {"measurement": "Tumor Weight", "setting": "MHCC97L xenograft; PTK787 50 mg/kg, mean ± SD, n = 5, *** p < 0.001 vs saline", "value": "0.146 ± 0.049 *** g"}, {"measurement": "tumor growth, volume and weight (in words)", "setting": "MHCC97L xenograft; SAIF 10, 20, 30 mg/kg or PTK787 50 mg/kg, vs control", "value": "decreased MHCC97L transplanted tumor growth and significantly reduced mean tumor volume"}]}]}
